Assay results as given in ChEMBL document CHEMBL1153830, “Treatment of a clinically relevant plant-pathogenic fungus with an agricultural azole causes cross-resistance to medical azoles and potentiates caspofungin efficacy” (2007).
Converted amounts (≈) assume the structure as drawn. The source made the active and inactive calls. No cut-off for these calls is given here.

Experiments:
[1] = test system: Colletotrichum graminicola; assay: Fungicidal activity against tebuconazole-nonadapted wild type Colletotrichum graminicola CgM2 assessed as deffects in cell wall rigidity at hyphal apex at 0.25 ug/ml after 3 days by differential interference contrast microscopy; format: functional, organism-based
Method in brief: (§1)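 Mycelia were grown 3 days in liquid complete medium with caspofungin at 0–5 μg/ml. Cell wall rigidity and hyphal swelling were judged by Nomarski (DIC) light microscopy.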

[2] = test system: Colletotrichum graminicola; assay: Fungicidal activity against tebuconazole-adapted wild type Colletotrichum graminicola CgM2 infected in excised human skin assessed as inhibition of invasive colonized hyphal growth at hypodermis at ED90 after 4 days by Uvitex-2B staining-based fluorescence microscopy; format: functional, organism-based
Method in brief: (§2)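 Excised human skin from reduction mammoplasty, all pieces from one donor, cut to 20 mm discs. Each disc got 15–20 prick wounds and 100 μl of 10^6 conidia/ml. Discs sat in a Franz diffusion cell at 32°C over isotonic NaCl for up to 4 days. Drug was applied at ED50, ED90 or 2× ED90, three pieces per condition. Biopsies were cryosectioned and Uvitex 2B-stained; hyphal area per section was measured by fluorescence.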

[3] = test system: Colletotrichum graminicola; assay: Fungicidal activity against tebuconazole-nonadapted wild type Colletotrichum graminicola CgM2 infected in excised human skin assessed as inhibition of invasive colonized hyphal growth at epidermis at ED90 after 4 days by Uvitex-2B staining-based fluorescence microscopy; format: functional, organism-based; method in brief: as §2
[4] = test system: Colletotrichum graminicola; assay: Fungicidal activity against tebuconazole-adapted wild type Colletotrichum graminicola CgM2 assessed as increase in metabolically inactive hyphal count at 2.5 ug/ml after 3 days by FUN1 staining-based fluorescence microscopy; format: functional, organism-based
Method in brief: (§3)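 Mycelia were grown 3 days in liquid complete medium with drug at 0–5 μg/ml. Staining used 50 μM FUN-1 in 2% glucose and 10 mM HEPES (pH 7.2), 1 h at 27°C. Viability was scored by epifluorescence microscopy with a GFP-LP filter. Negative controls were killed with 70% ethanol for 30 min before staining.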

[5] = test system: Colletotrichum graminicola; assay: Fungicidal activity against tebuconazole-adapted wild type Colletotrichum graminicola CgM2 assessed as metabolically inactive hyphae at 0.025 ug/ml after 3 days by FUN1 staining-based fluorescence microscopy; format: functional, organism-based; method in brief: as §3
[6] = test system: Colletotrichum graminicola; assay: Fungicidal activity against tebuconazole-nonadapted wild type Colletotrichum graminicola CgM2 assessed as metabolically inactive hyphae at 0.025 ug/ml after 3 days by FUN1 staining-based fluorescence microscopy; format: functional, organism-based; method in brief: as §3
[7] = test system: Colletotrichum graminicola; assay: Fungicidal activity against tebuconazole-nonadapted wild type Colletotrichum graminicola CgM2 infected in excised human skin assessed as inhibition of invasive colonized hyphal growth at dermis at ED90 after 4 days by Uvitex-2B staining-based fluorescence microscopy; format: functional, organism-based; method in brief: as §2
[8] = test system: Colletotrichum graminicola; assay: Fungicidal activity against tebuconazole-adapted wild type Colletotrichum graminicola CgM2 infected in excised human skin assessed as inhibition of invasive colonized hyphal growth at dermis at ED90 after 4 days by Uvitex-2B staining-based fluorescence microscopy; format: functional, organism-based; method in brief: as §2
[9] = test system: Colletotrichum graminicola; assay: Fungicidal activity against tebuconazole-adapted wild type Colletotrichum graminicola CgM2 assessed as cell death at 0.25 ug/ml after 3 days by FUN1 staining-based fluorescence microscopy; format: functional, organism-based; method in brief: as §3
[10] = test system: Colletotrichum graminicola; assay: Fungicidal activity against tebuconazole-nonadapted wild type Colletotrichum graminicola CgM2 assessed as cell death at 2.5 ug/ml after 3 days by FUN1 staining-based fluorescence microscopy; format: functional, organism-based; method in brief: as §3
[11] = test system: Colletotrichum graminicola; assay: Fungicidal activity against tebuconazole-adapted wild type Colletotrichum graminicola CgM2 assessed as inhibition of radial growth rate at 23 degC in darkness; format: functional
Method in brief: (§4)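 Radial growth on solid complete medium, 23°C, darkness. Colony diameters were read at 3 and 6 days after inoculation and compared with drug-free control plates. Azoles and picoxystrobin were dissolved in 12% (wt/vol) Cremophor EL and tested at 0–2.5 μg/ml. Caspofungin, amphotericin B and nystatin were dissolved in water and tested from 0.00025 μg/ml; caspofungin plates used sucrose (10 mg/ml) in place of glucose.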

[12] = test system: Colletotrichum graminicola; assay: Fungicidal activity against tebuconazole-nonadapted wild type Colletotrichum graminicola CgM2 infected in excised human skin assessed as inhibition of invasive colonized hyphal growth at epidermis at twofold ED90 after 4 days by Uvitex-2B staining-based fluorescence microscopy; format: functional, organism-based; method in brief: as §2
[13] = test system: Colletotrichum graminicola; assay: Fungicidal activity against tebuconazole-adapted wild type Colletotrichum graminicola CgM2 assessed as deffects in cell wall rigidity at 2.5 ug/ml after 3 days by differential interference contrast microscopy; format: functional, organism-based; method in brief: as §1
[14] = test system: Colletotrichum graminicola; assay: Fungicidal activity against tebuconazole-adapted wild type Colletotrichum graminicola CgM2 infected in excised human skin assessed as inhibition of invasive colonized hyphal growth at epidermis at ED90 after 4 days by Uvitex-2B staining-based fluorescence microscopy; format: functional, organism-based; method in brief: as §2
[15] = test system: Colletotrichum graminicola; assay: Fungicidal activity against tebuconazole-nonadapted wild type Colletotrichum graminicola CgM2 assessed as deffects in cell wall rigidity at 0.025 ug/ml after 3 days by differential interference contrast microscopy; format: functional, organism-based; method in brief: as §1
[16] = test system: Colletotrichum graminicola; assay: Fungicidal activity against tebuconazole-adapted wild type Colletotrichum graminicola CgM2 assessed as cell wall rigidity deffect-related cell wall swelling at 0.25 ug/ml after 3 days by differential interference contrast microscopy; format: functional, organism-based; method in brief: as §1
[17] = test system: Colletotrichum graminicola; assay: Fungicidal activity against tebuconazole-nonadapted wild type Colletotrichum graminicola CgM2 assessed as metabolically inactive hyphae at 0.25 ug/ml after 3 days by FUN1 staining-based fluorescence microscopy; format: functional, organism-based; method in brief: as §3
[18] = test system: Colletotrichum graminicola; assay: Fungicidal activity against tebuconazole-adapted wild type Colletotrichum graminicola CgM2 assessed as cell wall rigidity deffect-related increase in apical cell diameter at 0.025 ug/ml after 3 days by differential interference contrast microscopy; format: functional, organism-based; method in brief: as §1
[19] = test system: Colletotrichum graminicola; assay: Fungicidal activity against tebuconazole-nonadapted wild type Colletotrichum graminicola CgM2 infected in excised human skin assessed as inhibition of invasive colonized hyphal growth at epidermis at ED50 after 4 days by Uvitex-2B staining-based fluorescence microscopy; format: functional, organism-based; method in brief: as §2
[20] = test system: Colletotrichum graminicola; assay: Fungicidal activity against tebuconazole-nonadapted wild type Colletotrichum graminicola CgM2 assessed as deffects in cell wall rigidity at 0.25 ug/ml after 3 days by differential interference contrast microscopy; format: functional, organism-based; method in brief: as §1
[21] = test system: Colletotrichum graminicola; assay: Fungicidal activity against tebuconazole-nonadapted wild type Colletotrichum graminicola CgM2 assessed as inhibition of radial growth rate at 23 degC in darkness; format: functional; method in brief: as §4
[22] = test system: Colletotrichum graminicola; assay: Fungicidal activity against tebuconazole-nonadapted wild type Colletotrichum graminicola CgM2 assessed as deffects in cell wall rigidity at 2.5 ug/ml after 3 days by differential interference contrast microscopy; format: functional, organism-based; method in brief: as §1
[23] = test system: Colletotrichum graminicola; assay: Fungicidal activity against tebuconazole-nonadapted wild type Colletotrichum graminicola CgM2 infected in excised human skin assessed as inhibition of invasive colonized hyphal growth at dermis at ED50 after 4 days by Uvitex-2B staining-based fluorescence microscopy; format: functional, organism-based; method in brief: as §2
[24] = Colletotrichum graminicola, CgM2, read-out: ED50 (the source's name)

## CC[C@H](C)C[C@H](C)CCCCCCCCC(=O)N[C@H]1C[C@@H](O)[C@@H](NCCN)NC(=O)[C@@H]2[C@@H](O)CCN2C(=O)[C@H]([C@H](O)CCN)NC(=O)[C@H]([C@H](O)[C@@H](O)c2ccc(O)cc2)NC(=O)[C@@H]2C[C@@H](O)CN2C(=O)[C@H]([C@@H](C)O)NC1=O [CASPOFUNGIN]
[1]
  Activity: Active
[2]
  Activity: Active
[3]
  Activity: inactive
[4]
  Activity: Active
[5]
  Activity: Active
[6]
  Activity: inactive
[7]
  Activity: inactive
[8]
  Activity: Active
[9]
  Activity: Active
[10]
  Activity: Active
[11]
  ED90: 0.77 µg/mL (≈ 0.704 µM)
[11]; [24]
  EC50: 0.006 µg/mL (≈ 0.00549 µM)
[12]
  Activity: inactive
[13]
  Activity: inactive
[14]
  Activity: Active
[15]
  Activity: inactive
[16]
  Activity: Active
[17]
  Activity: Active
[18]
  Activity: Active
[19]
  Activity: inactive
[20]
  Activity: Active
[21]
  ED90: 1.281 µg/mL (≈ 1.17 µM)
[21]; [24]
  EC50: 0.032 µg/mL (≈ 0.0293 µM)
[22]
  Activity: Active
[23]
  Activity: inactive
